According to ChEMBL document CHEMBL1641438, “In vitro efficacy of 7-benzylamino-1-isoquinolinamines against Plasmodium falciparum related to the efficacy of chalcones” (Bioorg Med Chem Lett, 2011):
Calls of active or inactive are those of the source. No cut-off for these calls is given here.

What was measured:
Plasmodium falciparum [1] = experiment: Antimalarial activity against multidrug-resistant Plasmodium falciparum TM91C235 assessed as inhibition of [3H]hypoxanthine uptake; type: functional, organism-based
Plasmodium falciparum [2] = experiment: Resistance index, ratio of IC50 for chloroquine-resistant, mefloquine-sensitive Plasmodium falciparum W2 to IC50 for mefloquine-resistant, chloroquine-sensitive Plasmodium falciparum D6; type: functional
Plasmodium falciparum [3] = experiment: Antimalarial activity against chloroquine-resistant, mefloquine-sensitive Plasmodium falciparum W2 assessed as inhibition of [3H]hypoxanthine uptake; type: functional, organism-based
Plasmodium falciparum [4] = experiment: Antimalarial activity against mefloquine-resistant, chloroquine-sensitive Plasmodium falciparum D6 assessed as inhibition of [3H]hypoxanthine uptake; type: functional, organism-based
Plasmodium falciparum [5] = experiment: Resistance index, ratio of IC50 for Plasmodium falciparum multidrug-resistant TM91C235 to IC50 for mefloquine-resistant, chloroquine-sensitive Plasmodium falciparum D6; type: functional
Plasmodium falciparum [6] = experiment: Antimalarial activity against multidrug-resistant Plasmodium falciparum TM91C235 assessed as inhibition of [3H]hypoxanthine uptake in presence of 1 mM folinic acid; type: functional, organism-based
How it was run: (§1)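 Folinic acid reversal assay, adapted from a folic acid reversal method and run in normal plasma, to rule out DHFR inhibition. Parasite growth inhibition (IC50) is measured with 1 mM folinic acid present and compared with the IC50 obtained without folinic acid.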

Plasmodium falciparum [7] = experiment: Antimalarial activity against mefloquine-resistant, chloroquine-sensitive Plasmodium falciparum D6 assessed as inhibition of [3H]hypoxanthine uptake in presence of 1 mM folinic acid; type: functional, organism-based; how it was run: as §1

Compound | IC50 (Plasmodium falciparum [1]) | Ratio IC50 (Plasmodium falciparum [2]) | IC50 (Plasmodium falciparum [3]) | IC50 (Plasmodium falciparum [4]) | Ratio IC50 (Plasmodium falciparum [5]) | Activity (Plasmodium falciparum [6]) | Activity (Plasmodium falciparum [7])
Nc1nc(N)c2cc(NCc3cccc(Br)c3)ccc2n1 | 20.8 nM | 14.6 | 2.08 nM | < 0.142 nM | 147 |  | 
Cl.Cl.Cl.Cl.Nc1nccc2ccc(NCc3ccc(Cl)c(Cl)c3)cc12 | 111 nM | 6.58 | 455 nM | 69.1 nM | 1.6 |  | 
Cl.Cl.Nc1nccc2ccc(NCc3ccccc3)cc12 | 486 nM | 6.59 | 1400 nM | 212 nM | 2.29 |  | 
CCN(CC)CCCC(C)Nc1ccnc2cc(Cl)ccc12 (configuration not stated) |  |  |  |  |  | Active | Active
Cl.Cl.Cl.Nc1nccc2ccc(NCc3ccc(Cl)cc3)cc12 | 205 nM | 5.67 | 417 nM | 73.6 nM | 2.78 | Active | Active
Cl.Cl.Cl.Nc1nccc2ccc(NCc3cccc(Cl)c3)cc12 | 158 nM | 5.55 | 359 nM | 64.8 nM | 2.44 | Active | Active
Cl.Cl.Nc1nccc2ccc(NCc3cccc(C(F)(F)F)c3)cc12 | 71.9 nM | 5.2 | 260 nM | 50.1 nM | 1.44 |  | 
OC(c1cc(C(F)(F)F)nc2c(C(F)(F)F)cccc12)C1CCCCN1 (configuration not stated) [MEFLOQUINE] | 37.4 nM | 0.289 |  | 20.1 nM | 1.85 |  | 
Cl.Cl.Nc1nccc2ccc(NCc3cccc(Br)c3)cc12 | 142 nM | 4.09 | 421 nM | 103 nM | 1.38 |  | 
CCc1nc(N)nc(N)c1-c1ccc(Cl)cc1 |  |  |  |  |  | inactive | inactive
